Measurements published in ChEMBL document CHEMBL5724801, “EUbOPEN Chemogenomics Library - Multiplex” (2024).
Values joined by “and” are separate entries in the source; they are usually repeats but may differ in a detail not shown here. Equal values may be shown once.

System: Fibroblast
Assay: Multiplex assay against human fibroblast
Format: toxicity, cell-based
How it was run: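 At seeding, live cells were stained with Hoechst33342, BioTracker Green Microtubule Cytoskeleton Dye, MitoTracker Red and Annexin V Alexa Fluor 680. After compound addition they were imaged on a CQ1 microscope at 37°C and 5% CO2, and CellPathfinder machine-learning gating sorted them into Hoechst high-intensity objects or normal cells, with normal cells further split into healthy, pyknosed or fragmented nuclei and pyknosed cells into mitotic or apoptotic. Tubulin, mitochondrial-mass and membrane-permeability phenotypes are given as per cents of cells with healthy nuclei.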

[1] = 12 h, 1 µM, compound concentration 1 uM
[2] = 12 h, 10 µM, compound concentration 10 uM
[3] = 24 h, 1 µM, compound concentration 1 uM
[4] = 24 h, 10 µM, compound concentration 10 uM
[5] = 48 h, 1 µM, compound concentration 1 uM
[6] = 48 h, 10 µM, compound concentration 10 uM

Compound: O=C1[C@H](Cc2ccc(O)cc2)N2C(=O)CCN(C(=O)NCc3ccccc3)[C@H]2CN1Cc1cccc2ccccc12
- Population Apoptotic (%) [1]: 32% and 30%
- Population Fragmented Nuclei (%) [1]: 18% and 27%
- Population Healthy Nuclei (%) [1]: 57% and 45%
- Population Hoechst High Intensity Objects (%) [1]: 3% and 2%
- Population Membrane Permeable-Phenotype (%) [1]: 0% and 5%
- Population Mitochondria Different-Phenotype (%) [1]: 11% and 13%
- Population Mitotic Cells (%) [1]: 67% and 69%
- Population Normal (%) [1]: 96% and 97%
- Population Pyknosed Nuclei (%) [1]: 24% and 26%
- Population Tubulin-Different-Phenotype (%) [1]: 47% and 58%
- Total Cell Count [1]: 160 and 152
- Population Apoptotic (%) [2]: 35% and 45%
- Population Fragmented Nuclei (%) [2]: 18% and 23%
- Population Healthy Nuclei (%) [2]: 58% and 45%
- Population Hoechst High Intensity Objects (%) [2]: 8% and 9%
- Population Membrane Permeable-Phenotype (%) [2]: 0% and 8%
- Population Mitochondria Different-Phenotype (%) [2]: 24% and 15%
- Population Mitotic Cells (%) [2]: 64% and 55%
- Population Normal (%) [2]: 91% and 90%
- Population Pyknosed Nuclei (%) [2]: 23% and 30%
- Population Tubulin-Different-Phenotype (%) [2]: 84% and 83%
- Total Cell Count [2]: 146 and 144
- Population Apoptotic (%) [3]: 42% and 28%
- Population Fragmented Nuclei (%) [3]: 16% and 30%
- Population Healthy Nuclei (%) [3]: 62% and 47%
- Population Hoechst High Intensity Objects (%) [3]: 3% and 2%
- Population Membrane Permeable-Phenotype (%) [3]: 3% and 7%
- Population Mitochondria Different-Phenotype (%) [3]: 7% and 8%
- Population Mitotic Cells (%) [3]: 57% and 71%
- Population Normal (%) [3]: 96% and 97%
- Population Pyknosed Nuclei (%) [3]: 21% and 22%
- Population Tubulin-Different-Phenotype (%) [3]: 49% and 58%
- Total Cell Count [3]: 158 and 147
- Population Apoptotic (%) [4]: 44% and 64%
- Population Fragmented Nuclei (%) [4]: 15% and 25%
- Population Healthy Nuclei (%) [4]: 62% and 47%
- Population Hoechst High Intensity Objects (%) [4]: 10% and 7%
- Population Mitochondria Different-Phenotype (%) [4]: 44% and 21%
- Population Mitotic Cells (%) [4]: 55% and 35%
- Population Normal (%) [4]: 89% and 92%
- Population Pyknosed Nuclei (%) [4]: 21% and 26%
- Population Tubulin-Different-Phenotype (%) [4]: 83%
- Total Cell Count [4]: 141 and 137
- Population Apoptotic (%) [5]: 62% and 54%
- Population Fragmented Nuclei (%) [5]: 22% and 37%
- Population Healthy Nuclei (%) [5]: 59% and 45%
- Population Hoechst High Intensity Objects (%) [5]: 7% and 5%
- Population Membrane Permeable-Phenotype (%) [5]: 2% and 5%
- Population Mitochondria Different-Phenotype (%) [5]: 7% and 6%
- Population Mitotic Cells (%) [5]: 37% and 45%
- Population Normal (%) [5]: 92% and 94%
- Population Pyknosed Nuclei (%) [5]: 17%
- Population Tubulin-Different-Phenotype (%) [5]: 54% and 48%
- Total Cell Count [5]: 164 and 135
- Population Apoptotic (%) [6]: 85% and 66%
- Population Fragmented Nuclei (%) [6]: 21% and 32%
- Population Healthy Nuclei (%) [6]: 58% and 53%
- Population Hoechst High Intensity Objects (%) [6]: 15% and 10%
- Population Membrane Permeable-Phenotype (%) [6]: 0% and 5%
- Population Mitochondria Different-Phenotype (%) [6]: 50% and 38%
- Population Mitotic Cells (%) [6]: 14% and 33%
- Population Normal (%) [6]: 84% and 89%
- Population Pyknosed Nuclei (%) [6]: 20% and 14%
- Population Tubulin-Different-Phenotype (%) [6]: 85% and 94%
- Total Cell Count [6]: 124 and 119
